# According to ChEMBL document CHEMBL1148371, “Sulfonyl-containing aldophosphamide analogues as novel anticancer prodrugs targeted against cyclophosphamide-resistant tumor cell lines” (J Med Chem, 2004):
# How the values were obtained:
# V79 = experiment: In vitro cytotoxicity against V-79 chinese hamster lung fibroblasts (3 hr drug exposure time) by clonogenic assay; assay type: functional, cell-based; settings: Cricetulus griseus, V79, 3 h
# Method in brief: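 Subcloned V-79 cells in MEM with 10% heat-inactivated FBS were used. 500 log-phase cells per dish were seeded and left 12–15 h. Cells were exposed to drug or solvent for 3 h at 37 °C, rinsed with HBSS, and grown 5–6 days. Colonies were fixed with EtOH, stained with crystal violet and counted against solvent control. IC50 (50% loss of clonogenic survival) came from the semilog concentration–survival plot; three experiments.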
# [1] = Half life period in human plasma using phosphate buffer (0.08 M); assay type: ADME, cell-free
# [2] = Half life period in phosphate buffer (0.08 M); assay type: ADME
# Method in brief: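 Prodrug was incubated in 0.08 M phosphate buffer pH 7.4 at 37 °C with shaking, mostly at 3–9 mM (0.8 or 0.3 mM for some). Incubation was stopped with 2.0 M acetate pH 5.0 plus EtOH. Parent compound was quantified by silica TLC (UV 254 nm or NBP stain) and densitometry against a zero-time control. kobs came from the ln(% remaining) versus time slope; t1/2 = 0.693/kobs.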
# P388/CPA [3] = experiment: In vivo antitumor activity against P388/CPA leukemia (resistant) in mice measured by increase in life span after 200 mg/kg compound administration; assay type: functional; settings: Mus musculus
# Method in brief: (§1)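 CD2F1 mice (24–26 g) were implanted ip with 10^6 P388/0 or P388/CPA leukemia cells on day 0. A single ip dose (100, 200 or 400 mg/kg) in saline or saline–Tween 80 was given on day 1; vehicle controls were included. Five mice were used per dose. Survival was followed for 33 days against untreated controls and reported as % increase in life span and number of long-term survivors.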
# P388/CPA [4] = experiment: In vivo antitumor activity against P388/CPA leukemia in mice (resistant) measured by increase in life span after 100 mg/kg compound administration; assay type: functional; settings: Mus musculus; method in brief: as §1
# P388 [5] = experiment: In vivo antitumor activity against P388/0 (wild) leukemia in mice measured by increase in life span after 100 mg/kg compound administration; assay type: functional; settings: Mus musculus; method in brief: as §1
# P388 [6] = experiment: In vivo antitumor activity against P388/0 (wild) leukemia in mice measured by increase in life span after 200 mg/kg compound administration; assay type: functional; settings: Mus musculus; method in brief: as §1
# [7] = In vivo antitumor activity against P388/0 (wild) leukemia in mice measured by increase in life span after 400 mg/kg compound administration; Toxic; assay type: toxicity, organism-based; parameters: dose 400 mg/kg; settings: mouse; method in brief: as §1
# [8] = In vivo antitumor activity against P388/CPA leukemia (resistant) in mice measured by increase in life span after 400 mg/kg compound administration; Toxic; assay type: toxicity, organism-based; parameters: dose 400 mg/kg; settings: mouse; method in brief: as §1
# P388/CPA [9] = experiment: In vivo antitumor activity against P388/CPA leukemia (resistant) in mice measured by increase in life span after 400 mg/kg compound administration; assay type: functional; settings: Mus musculus; method in brief: as §1
# P388 [10] = experiment: In vivo antitumor activity against P388/0 (wild) leukemia in mice measured by increase in life span after 400 mg/kg compound administration; assay type: functional; settings: Mus musculus; method in brief: as §1
# [11] = Half life period in phosphate buffer (0.2 M); assay type: ADME
# [12] = In vivo antitumor activity against P388/0 (wild) leukemia in mice measured by increase in life span after 200 mg/kg compound administration; Toxic; assay type: toxicity, organism-based; parameters: dose 200 mg/kg; settings: mouse; method in brief: as §1
# P388 [13] = experiment: Number of long-term (33-day) survival P388/0 (wild) leukemia mice (5) after 400 mg/kg compound administration; assay type: functional, Mus musculus; method in brief: as §1
SMILES,IC50 (V79),half-life [1],half-life [2],ILS at 200 mg/kg (P388/CPA [3]),ILS at 100 mg/kg (P388/CPA [4]),ILS at 100 mg/kg (P388 [5]),ILS at 200 mg/kg (P388 [6]),ILS [7],ILS [8],ILS at 400 mg/kg (P388/CPA [9]),ILS at 400 mg/kg (P388 [10]),half-life [11],ILS [12],Number (P388 [13])
O=[N+]([O-])c1ccc(SCCO)cc1,69.1 µM,,,,,,,,,,,,,
O=[N+]([O-])c1ccc(S(=O)(=O)CCOP(=O)(NCCCl)NCCCl)cc1,2.1 µM,< 0.01 h,0.08 h,92%,60%,71%,138%,Toxic,Toxic,,,,,
Cc1ccc(SCCOP(N)(=O)N(CCCl)CCCl)cc1 (stereo not given),69.1 µM,,,,,,,,,,,,,
O=[N+]([O-])c1ccc(S(=O)(=O)CCOP(=O)(N(CCCl)CCCl)N(CCCl)CCCl)cc1,1.8 µM,0.37 h,0.69 h,68%,84%,100%,120%,Toxic,Toxic,,,,,
CSCC(OP(=O)(N(CCCl)CCCl)N(CCCl)CCCl)c1ccccc1 (stereo not given),69.1 µM,,,,,,,,,,,,,
CSCCOc1ccc([N+](=O)[O-])c([N+](=O)[O-])c1,69.1 µM,,,,,,,,,,,,,
O=P(NCCCl)(NCCCl)OCCS(=O)(=O)c1ccccc1,13.9 µM,2.6 h,6.4 h,28%,20%,33%,33%,,,60%,33%,,,
CS(=O)(=O)CCOP(=O)(N(CCCl)CCCl)N(CCCl)CCCl,24.1 µM,1.6 h,7.2 h,28%,12%,10%,10%,,,60%,30%,,,
CS(=O)(=O)CCOc1ccc([N+](=O)[O-])c([N+](=O)[O-])c1,69.1 µM,,,,,,,,,,,,,
CSCCO,69.1 µM,,,,,,,,,,,,,
O=P(O)(NCCCl)NCCCl [PALIFOSFAMIDE],60.9 µM,,,,,92%,,,,,,1 h,Toxic,
Cc1ccc(S(=O)(=O)CCOP(=O)(NCCCl)NCCCl)cc1,9.5 µM,4.4 h,12.1 h,12%,4%,23%,14%,,,36%,23%,,,
Cc1ccc(S(=O)(=O)CCOP(N)(=O)N(CCCl)CCCl)cc1 (stereo not given),11.5 µM,4.8 h,12.8 h,28%,28%,20%,50%,,,44%,90%,,,
CS(=O)(=O)CCOP(=O)(NCCCl)NCCCl,68 µM,2.2 h,6.4 h,84%,20%,33%,52%,,,108%,100%,,,1
CS(=O)(=O)CC(OP(=O)(N(CCCl)CCCl)N(CCCl)CCCl)c1ccccc1 (stereo not given),15.2 µM,1 h,1.8 h,20%,4%,10%,20%,,,60%,20%,,,
CSCCOP(=O)(N(CCCl)CCCl)N(CCCl)CCCl,69.1 µM,,,,,,,,,,,,,
Cc1ccc(SCCO)cc1,69.1 µM,,,,,,,,,,,,,
